This is an account of results in ChEMBL document CHEMBL3286252, “Synthesis, biological evaluation and structure-activity relationship of new GABA uptake inhibitors, derivatives of 4-aminobutanamides” (Eur J Med Chem, 2014).

Data set [1] deals with Mus musculus. Kind of data set: Antidepressant-like activity in albino Swiss (CD-1) mouse assessed as reduction in immobility time at 15 mg/kg, ip by forced swim test. As to conditions: route intraperitoneal. The format is functional. In outline:
(§1)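 Compound or vehicle was given i.p. 60 min before the test. Each mouse was placed for 6 min in a glass cylinder (25 cm high, 10 cm diameter) holding 10 cm of water at 23–25 C. Immobility, meaning passive floating, was timed over the final 4 min. 7–8 mice per group; ANOVA with Dunnett's test.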

Data set [2] concerns Mus musculus. The data set is described as follows: Antidepressant-like activity in albino Swiss (CD-1) mouse assessed as reduction in immobility time at 30 mg/kg, ip by forced swim test. The format is functional. The conditions noted are these: route intraperitoneal. The procedure, abridged: as §1
Data set [3] has as its system Mus musculus. Kind of data set: Antinociceptive activity in albino Swiss (CD-1) mouse assessed as latency time to pain reaction at 30 mg/kg, ip by hot plate test (reference value: 13.9 +/- 1.2 secs). It counts as functional. The conditions noted are these: route intraperitoneal. For orientation: Thermal pain tests record how soon the animal reacts.
In data set [4] the test system is Mus musculus. Kind of data set: Toxicity in albino Swiss (CD-1) mouse assessed as motor impairment at 30 to 100 mg/kg, ip measured after 60 mins by rotarod test. It counts as organism-based. Set-up: dose 30-100 mg/kg, route intraperitoneal. The conditions noted are these: in vivo, 1 h. The procedure, abridged: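 Mice were trained for 3 days at 18 rpm on a rod of 2 cm diameter. At least 24 h after the last training, they were given 30 or 100 mg/kg or vehicle (1% Tween 80) i.p. 60 min before testing at 6, 18, then 24 rpm. Impairment was defined as failing to stay on the rod for 1 min; mean time on the rod was recorded.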
Background: The rotarod test checks motor coordination on a turning rod.

Data set [5] can be described thus: Retardation factor of the compound using 25%NH3/MeOH/DCM/PE at ratio of 45:225:600:90 as solvent system by thin layer chromatography. It counts as physicochemical.
The target of data set [6] is Sodium- and chloride-dependent GABA transporter 1 (Mus musculus, UniProt P31648). The data set is described as follows: Inhibition of mouse GAT1 expressed in HEK293 cells assessed as decrease in [3H]GABA uptake. It counts as cell-based.
The next data set deals with T1, GABA transporter 2 (Mus musculus, UniProt P31651).
T1 sequence (P31651 whole entry): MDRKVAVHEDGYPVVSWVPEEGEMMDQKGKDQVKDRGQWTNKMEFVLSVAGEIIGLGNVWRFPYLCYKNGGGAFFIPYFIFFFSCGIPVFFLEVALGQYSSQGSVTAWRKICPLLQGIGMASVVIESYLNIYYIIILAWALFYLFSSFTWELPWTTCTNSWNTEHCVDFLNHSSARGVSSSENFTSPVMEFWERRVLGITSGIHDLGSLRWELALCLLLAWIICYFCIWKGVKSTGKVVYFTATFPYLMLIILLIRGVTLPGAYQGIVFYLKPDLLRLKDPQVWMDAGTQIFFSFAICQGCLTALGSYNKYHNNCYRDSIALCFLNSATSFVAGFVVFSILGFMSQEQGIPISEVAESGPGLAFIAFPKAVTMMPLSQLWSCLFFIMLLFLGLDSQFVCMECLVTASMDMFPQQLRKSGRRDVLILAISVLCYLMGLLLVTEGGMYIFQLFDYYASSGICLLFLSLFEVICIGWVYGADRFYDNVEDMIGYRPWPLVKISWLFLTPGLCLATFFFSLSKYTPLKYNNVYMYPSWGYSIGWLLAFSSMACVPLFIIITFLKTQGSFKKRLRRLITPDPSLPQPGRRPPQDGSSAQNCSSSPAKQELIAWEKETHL
The data set is described as follows: Inhibition of mouse GAT2 expressed in HEK293 cells assessed as decrease in [3H]GABA uptake. The format is cell-based.

In the next data set the target is T2, GABA transporter 3 (Mus musculus, UniProt P31649).
T2 sequence (P31649 whole entry): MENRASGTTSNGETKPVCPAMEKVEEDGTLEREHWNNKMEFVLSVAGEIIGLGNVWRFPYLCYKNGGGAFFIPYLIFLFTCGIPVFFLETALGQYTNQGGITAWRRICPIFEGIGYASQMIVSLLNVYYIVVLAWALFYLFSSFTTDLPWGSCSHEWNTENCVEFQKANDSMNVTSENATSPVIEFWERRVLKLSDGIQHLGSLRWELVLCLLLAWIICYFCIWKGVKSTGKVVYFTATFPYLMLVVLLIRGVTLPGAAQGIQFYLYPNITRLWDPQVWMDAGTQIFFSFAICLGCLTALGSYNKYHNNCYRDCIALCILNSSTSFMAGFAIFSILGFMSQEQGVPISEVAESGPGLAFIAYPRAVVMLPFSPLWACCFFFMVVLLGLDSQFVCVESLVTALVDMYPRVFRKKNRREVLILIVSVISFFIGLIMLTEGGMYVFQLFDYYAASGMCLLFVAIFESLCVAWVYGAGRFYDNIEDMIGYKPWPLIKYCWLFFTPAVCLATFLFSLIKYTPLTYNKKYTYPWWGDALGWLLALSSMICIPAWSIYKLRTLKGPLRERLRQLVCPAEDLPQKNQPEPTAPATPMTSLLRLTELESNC
The data set is described as follows: Inhibition of mouse GAT3 expressed in HEK293 cells assessed as decrease in [3H]GABA uptake. The format is cell-based.

The next data set addresses T3, GABA transporter 4 (Mus musculus, UniProt P31650).
T3 sequence (P31650 whole entry): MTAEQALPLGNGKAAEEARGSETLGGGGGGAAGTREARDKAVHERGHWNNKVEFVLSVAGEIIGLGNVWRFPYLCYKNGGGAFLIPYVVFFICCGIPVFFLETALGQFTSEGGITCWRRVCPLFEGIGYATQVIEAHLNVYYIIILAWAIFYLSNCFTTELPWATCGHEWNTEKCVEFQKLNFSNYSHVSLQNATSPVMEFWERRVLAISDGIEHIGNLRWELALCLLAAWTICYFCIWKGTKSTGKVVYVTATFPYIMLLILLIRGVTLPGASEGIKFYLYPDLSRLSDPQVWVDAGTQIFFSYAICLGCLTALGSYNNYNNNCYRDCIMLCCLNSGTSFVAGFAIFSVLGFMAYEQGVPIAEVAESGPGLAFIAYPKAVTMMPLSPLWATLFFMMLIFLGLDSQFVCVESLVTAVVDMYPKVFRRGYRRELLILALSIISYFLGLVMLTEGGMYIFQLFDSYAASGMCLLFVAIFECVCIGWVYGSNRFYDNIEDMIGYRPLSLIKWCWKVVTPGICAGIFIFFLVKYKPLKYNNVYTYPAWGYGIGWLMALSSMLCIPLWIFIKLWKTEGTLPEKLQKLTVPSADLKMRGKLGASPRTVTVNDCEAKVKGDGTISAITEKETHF
The data set is described as follows: Inhibition of mouse GAT4 expressed in HEK293 cells assessed as decrease in [3H]GABA uptake. The format is cell-based.

Data set [7] concerns the target Sodium- and chloride-dependent GABA transporter 1 (Mus musculus) (UniProt P31648). The data set is described as follows: Displacement of NO711 from mouse GAT1 expressed in HEK293 cells assessed as NO711 binding at 100 uM by LC-MS/MS analysis. It counts as cell-based.
Data set [8] relates to Mus musculus. Kind of data set: Anticonvulsant activity against pentylenetetrazole-induced seizure in albino Swiss (CD-1) mouse assessed as decrease in seizure episodes at 30 mg/kg, ip administered 60 mins prior to PTZ challenge. The format is functional. The conditions noted are these: route intraperitoneal. In outline: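 Male CD-1 mice (18–22 g) given compound or vehicle i.p. 60 min before PTZ 100 mg/kg s.c. Each mouse was then caged alone and watched for 30 min for clonic seizures, meaning whole-body clonus lasting >3 s with loss of righting reflex. Recorded: latency to first clonus, number of seizure episodes, and deaths within 30 min. Analysis: ANOVA/Dunnett or t-test; mortality by Fisher's exact test; 7–10 mice per group.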

The term inhibition in vivo denotes the drop in the measured response relative to a control, in per cent. One may read the IC50 as the midpoint of a concentration-inhibition curve. As to `NCCC(C(=O)NCc1ccc(Cl)cc1)N1CCN(C(c2ccccc2)c2ccccc2)CC1` (configuration not stated), the inhibition in vivo at 15 mg/kg in the data set with Mus musculus [1] was determined as 3.8%. Further, the inhibition in vivo at 30 mg/kg with Mus musculus [2] was determined as 28.9%; in the data set with Mus musculus [8] it was 83%. Further, the Time in the data set with Mus musculus [3] is listed as 27.5 s. Further, the Activity result is “Non-toxic” in the data set on Mus musculus [4] and 53% in [7]. Moreover, the Rf in data set [5] is 0.14. For the same compound, the IC50 is 25.7 µM in data set [6], 20.9 µM at GABA transporter 2, 10.7 µM on GABA transporter 3 and 12 µM at GABA transporter 4.

With `NCCC(C(=O)NCc1ccccc1Cl)N1CCN(C(c2ccccc2)c2ccccc2)CC1` (configuration not stated), the inhibition in vivo at 15 mg/kg in the data set on Mus musculus [1] is 26%. Further, the inhibition in vivo at 30 mg/kg in the data set with Mus musculus [2] stood at 38.5%; in the data set on Mus musculus [8] it was 37%. Also, the Time with Mus musculus [3] was determined as 18.8 s. Besides, the results for the Activity result (in the data set with Mus musculus [4]; in data set [7]) were “Non-toxic” and 55%, respectively. Also, the Rf in data set [5] was 0.18. Moreover, the IC50 in [6] is 20.9 µM; on GABA transporter 2 it was 21.9 µM; on GABA transporter 3 it was 10.5 µM; at GABA transporter 4, 15.1 µM.
